TCR-CD3 inh: blocks the human TCR-CD3 interaction; TAMRA-labeled TCR probe fluorescence, biochemical; inhibition, % at 9.4 µM; hit rate 0.37% among 360,000; AID 651800; in the data active = inhibition above about 19%;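 also: recombinant mutant TCR 2C K166C tagged with TAMRA read by polarization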
PRMT1 FP inh: blocks human protein arginine methyltransferase 1; Q99873; recombinant PRMT1, activity-based probe fluorescence polarization; inhibition, % at 2.79 µM; hit rate 1.3% among 370,000;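 active = inhibition above about 21% made by adding two undisclosed values, limit read from the data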
SIAE inh: human SIAE inhibition, primary screen; hit rate 0.69% among 370,000; inhibition, % at 9.66 µM; Q9HAT2; SIAE FP-Rh probe binding, fluorescence polarization;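 active = inhibition above a cutoff: mean of compounds within the control limits plus 3 SD of those, cut at about 17% in these data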
ABHD4 inh: inhibitors of mouse ABHD4. purified mABHD4, FP-Rh probe fluorescence polarization. inhibition, % at 8.92 µM. Q8VD66. hit rate 0.54% among 370,000;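 active = inhibition exceeding the mean over every tested compound plus 3 SD, cut at about 30% in these data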
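Test system: mABHD4 protein; Read-out basis: % inhibition; Incubation: 45 min + 60 min at 25 °C; Repeats: single replicate; Technique: fluorescence polarization with parallel and perpendicular emission, 525/598 nm; Compound: 8.92 µM, single dose; Benchmarks: full inhibition S159A mutant plus DMSO, zero as sample-well median.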
HTRA1 inhibitor: inhibitors of human serine peptidase HTRA1. Q92743. recombinant HTRA1, FP-rhodamine activity-based probe, fluorescence polarization. inhibition, % at 5.96 µM. hit rate 0.5% among 340,000; in the data active = inhibition above about 36%
Target sequence (Q92743 whole entry, looked up): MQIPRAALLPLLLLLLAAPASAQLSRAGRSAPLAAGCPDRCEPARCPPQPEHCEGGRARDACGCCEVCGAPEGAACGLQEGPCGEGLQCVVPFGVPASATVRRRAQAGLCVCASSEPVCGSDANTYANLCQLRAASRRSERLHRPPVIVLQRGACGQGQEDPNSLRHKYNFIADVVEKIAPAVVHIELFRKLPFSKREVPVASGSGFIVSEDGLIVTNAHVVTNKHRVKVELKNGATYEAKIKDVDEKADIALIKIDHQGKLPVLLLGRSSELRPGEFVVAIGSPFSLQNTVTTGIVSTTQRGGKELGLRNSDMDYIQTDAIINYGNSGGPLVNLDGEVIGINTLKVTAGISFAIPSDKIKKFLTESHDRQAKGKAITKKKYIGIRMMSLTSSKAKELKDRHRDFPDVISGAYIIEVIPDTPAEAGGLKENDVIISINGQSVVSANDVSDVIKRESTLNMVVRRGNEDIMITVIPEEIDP
ATG4B inhibitor: ATG4B (human) cysteine protease inhibition; hit rate 0.51% among 340,000; ATG4B cleavage of LC3-PLA2, NBD-HPC fluorescence, 1 h; Q9Y4P1; inhibition, % at 8.33 µM; in the data active = inhibition above about 40%
mABHD4 conf: ABHD4 (mouse) inhibition, FP confirmation; shares compounds with ABHD4 inh; purified mABHD4, FP-Rh probe fluorescence polarization; inhibition, % at 8.92 µM; hit rate 55% among 1,800;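 active = mean inhibition across replicates above the hit cutoff set in the primary screen, cut at about 30% in these data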
SIAE inh conf: human SIAE inhibition, confirmation; inhibition, % at 9.66 µM; hit rate 13% among 2,300; shares compounds with SIAE inh; SIAE FP-Rh activity-based probe, fluorescence polarization;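 active = mean inhibition of the replicates above the hit cutoff set in the primary screen, cut at about 17% in these data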;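 also: inhibitors lower polarization as more probe stays unbound to SIAE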
Numbers stand for hits; . = inactive; / = no result shown; ! = not active in a repeat. Compounds with a hit are over-represented: about 2.9% of the library has one in this group of screens.

SMILES	TCR-CD3 inh	PRMT1 FP inh	SIAE inh	ABHD4 inh	HTRA1 inhibitor	ATG4B inhibitor	mABHD4 conf	others
C[C@@H]1C(=O)N2N=Cc3ccccc3[C@H]2N2N=Cc3ccccc3[C@@H]12	/	.	.	.	/	/	/
CCCCC1CC(CSc2ncn[nH]2)OC1=O (configuration not stated)	.	.	.	79	.	.	.
COc1cc(C2NCC(c3ccc(Cl)cc3Cl)c3c2[nH]c2ccccc32)cc(OC)c1OC (configuration not stated)	.	.	.	44	.	.	59
Cc1ccc(C=Nc2ccc(N(C)C)cc2)o1	.	.	.	40	52	.	34
CCOC(=O)Cc1cc(=O)n2[nH]cc(-c3cccc(Br)c3)c2n1	.	.	.	32	.	.	.
Cc1ccc(-n2c(SCC(=O)c3ccc4c(c3)OCO4)nc3ccccc3c2=O)cc1	/	.	.	.	/	/	/
Nc1ccc2c(c1)-c1ccccc1S(=O)(=O)N2	.	22	.	50	.	.	31
Cc1ccn2c(NC3CCCCC3)c(-c3cccc(-c4cccc(Cl)c4)c3)nc2c1	.	.	.	37.8	.	.	53.8
Cc1ccc(SCCN2CCC(C(C)(C)C)CCC2=O)cc1 (configuration not stated)	.	.	.	.	.	.	/
COc1ccc(CNc2cccc3[nH]c(C(F)(F)F)nc23)cc1	.	.	.	.	.	.	/
O=C(O)CCc1ccc(-c2ccccc2)n1-c1cccc(C(=O)O)c1	.	.	.	.	.	.	/
COc1ccc(C2c3ccccc3NC3C2C(=O)N(Cc2ccc(OC)cc2OC)[C@H]3Cc2ccccc2)cc1 (some centres not stated)	/	.	.	.	/	/	/
Nc1[nH]c(C(=O)c2ccc(Br)cc2)c(-c2ccc(Cl)cc2[N+](=O)[O-])c1C(=O)NCCc1c[nH]c2ccccc12	.	.	20.2	39.8	/	/	.	SIAE inh conf=.
O=C1C=C(Nc2ccc(O)cc2)CC(c2ccco2)C1 (configuration not stated)	.	.	.	44	.	.	.
Oc1ccc2[nH]cc(CCc3ccccc3)c2c1-c1ccccc1	/	.	.	32.9	/	/	.
O=[N+]([O-])c1cc(C(F)(F)F)ccc1NC1CCN(Cc2ccccc2)C1 (configuration not stated)	.	.	.	.	.	.	/
CCCC1CCC2(CCCN2CCOC(=S)Nc2ccccc2)CC1 (configuration not stated)	/	.	.	.	/	/	/
COC(=O)C1=C(C)N(Cc2ccccc2C(F)(F)F)C(=NCc2ccc(C(F)(F)F)cc2)NC1c1cccc(F)c1 (configuration not stated)	.	.	.	.	/	/	/
CN(C(=O)Cn1cnc2ccccc2c1=O)C1CCS(=O)(=O)C1 (configuration not stated)	.	.	.	50	.	.	.
O=S(=O)(Nc1cccc2c1ccc1cccn12)c1cccs1	.	.	.	34	.	.	.
CCCCOc1cc(NCc2ccccc2)c2ncn(C(C)C)c2c1	.	.	.	37	.	.	91
CCN=c1scc(C)n1/N=C/c1cc(Br)c(O)c(OC)c1	.	.	.	30	.	.	33
COc1cc([N+](=O)[O-])cc(/C=N/NC(=O)C(O)(c2ccccc2)c2ccccc2)c1O	.	.	.	.	.	.	/
O=C(c1ccc(F)cc1Cl)N1CCC(Oc2cccnc2)CC1	/	.	.	.	/	/	/
O=C1CC(N2CCN(c3ccc(Cl)cc3)CC2)C(=O)N1c1ccccc1 (configuration not stated)	.	.	.	.	.	.	/
SMILES	TCR-CD3 inh	PRMT1 FP inh	SIAE inh	ABHD4 inh	HTRA1 inhibitor	ATG4B inhibitor	mABHD4 conf	others
NC(=S)n1[nH]c(-c2ccc([N+](=O)[O-])cc2)c(N=Nc2cccc([N+](=O)[O-])c2)c1=O	.	.	.	30	.	.	54
CN(C)c1ccc(NC(=S)Nc2ccc3c(c2)c(=O)n(C)n3-c2ccc(C(C)(C)C)cc2)cc1	.	.	19.9	30.8	/	/	44.9	SIAE inh conf=.
Cc1c(C(=O)Nc2ccc(F)cc2)cn2c(nc3ccccc32)c1C#N	.	.	.	.	.	.	/
O=C(/C=C/c1ccc([N+](=O)[O-])cc1)c1cccs1	.	.	.	.	.	.	/
Cc1cc(C)c(C(=O)COC(=O)c2cccc(S(=O)(=O)NCc3ccccc3)c2)cc1C	.	.	.	.	.	.	/
O=C1C=C(Nc2ccccc2C(=O)O)c2ccccc2C1=O	.	.	.	44.0	.	.	53.0
CCc1ccc(S(=O)(=O)Nc2cc(SCC(=O)O)c(O)c3ccccc23)cc1	.	77	.	31	.	.	45
COc1ccc(-c2c(C(=O)c3ccc(Br)cc3)[nH]c(N)c2C(=O)NCCc2c[nH]c3ccccc23)cc1OC	.	.	.	33.1	/	/	.
CCCCCCCCN1C(=O)N2Cc3cc(OC)ccc3C2CS1(=O)=O (configuration not stated)	/	.	.	.	/	/	/
Cc1cc(C(=O)O)cc(S(=O)(=O)Nc2ccccc2C(=O)NC(C)c2ccccc2)c1C (configuration not stated)	.	.	.	34	.	.	.
O=S(=O)(c1cccc2cccnc12)N1CCC(c2cn3ccccc3n2)CC1	/	.	.	.	/	/	/
O=C1c2ccc([N+](=O)[O-])cc2S(=O)(=O)N1Cc1ccccc1	.	.	.	.	.	.	/
O=C(O)c1[nH]c2ccccc2c1C(c1ccccc1)c1c(C(=O)O)[nH]c2ccccc12	.	.	.	31.8	.	.	38.2
CCOc1cccc(CNn2cnnc2)c1OCc1ccccc1Cl	.	.	.	.	.	.	/
Cc1c(C(=O)O)cccc1-n1c(C)cc(/C=N/Nc2ccc([N+](=O)[O-])cn2)c1C	.	.	.	30	.	.	48
O=C(O)c1ccc(N/N=C/c2ccc(-c3ccc(Cl)cc3Cl)o2)cc1	.	.	18.2	57.4	.	.	67.0	SIAE inh conf=19.8
O=S(=O)(c1ccc(S(=O)(=O)N2CCCC2)cc1)N1CCCCC1	/	/	/	/	/	.	/
O=C(NNc1c2ccccc2nc2ccccc12)c1ccc(O)cc1O	.	.	27.7	34.9	.	.	61.5	SIAE inh conf=.
O=C(/C=C/c1ccc([N+](=O)[O-])cc1)c1ccccc(=O)c1O	.	.	.	43	.	.	.
CCC[C@H]1[C@@H](NCC2CCCCC2)CC[C@@]23CCCN2C(=O)CCC[C@@H]13	/	.	.	.	/	/	/
Nc1[nH]c(C(=O)c2ccc(Br)cc2)c(-c2ccncc2)c1C(=O)c1ccccc1	.	.	.	.	/	/	/
O=C(Cn1nc(-c2ccccc2)c2ccccc2c1=O)Nc1ccc(F)cc1	.	.	.	.	.	.	/
O=S(=O)(c1ccccc1)N1CCN(S(=O)(=O)N2CCCCCC2)CC1	.	.	.	.	.	.	/
